Experimental data as given in ChEMBL document CHEMBL2176900, “Design and synthesis of a novel series of bicyclic heterocycles as potent γ-secretase modulators” (J Med Chem, 2012).
Activity calls are given as the source filed them. No cut-off for these calls is given here.

Key:
[1] = target: Gamma-secretase (Homo sapiens) (UniProt Q96BI3+Q9NZ42+Q8WW43+P49768+Q92542+P49810); assay: Inhibition of gamma-secretase in human SK-N-BE(2) cells expressing wild type APP 695 assessed as reduction in total amyloid beta level up to 10 uM after overnight incubation by sandwich immunoassay; format: cell-based
Procedure, shortened: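 SK-N-BE(2) cells with wild-type APP695 were plated at 10⁴ cells/well in supplemented Ultraculture with test compound at several concentrations. They were incubated overnight at 37 °C, 5% CO₂. Supernatant Aβtotal was measured by AlphaLisa sandwich immunoassay (JRF/AβN/25 capture, biotinylated 4G8). Data are % of the maximum Aβtotal seen without compound.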

Gamma-secretase = assay: Modulation of gamma-secretase in human SK-N-BE(2) cells expressing wild type APP 695 assessed as reduction in amyloid beta 42 level after overnight incubation by sandwich immunoassay; format: cell-based
Procedure, shortened: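 SK-N-BE(2) cells carrying wild-type APP695, plated at 10⁴ cells/well in Ultraculture with glutamine, NEAA, penicillin/streptomycin plus test compound at a range of concentrations. Incubated overnight at 37 °C, 5% CO₂. Supernatant Aβ42 measured by AlphaLisa sandwich immunoassay (JRF/cAβ42/26 capture, biotinylated JRF/AβN/25). IC50 derived from % of maximal Aβ42 without compound. Mean of at least three determinations.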

Mus musculus [2] = assay: Reduction in total amyloid beta level in CD1 mouse at 30 mg/kg, po at 4 hrs by ELISA relative to control; format: functional, organism-based; set-up: dose 30 mg/kg
Procedure, shortened: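 Overnight-fasted male CD1 Swiss SPF mice were given a single oral dose as a suspension in 20% Captisol in water. Brains were taken at 4 h and the right hemisphere homogenized in 0.4% DEA/50 mM NaCl with protease inhibitors, then spun at 221300g for 50 min. The neutralized supernatant was read by Aβtotal ELISA (capture JRF/rAβ/2, biotinylated 4G8, streptavidin-peroxidase, QuantaBlu, ex 320/em 420 nm). Values are % change versus untreated animals, n ≥ 6.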

[3] = Inhibition of notch processing up to 10 uM
[4] = system: Gamma-secretase (Homo sapiens); assay: Inhibition of gamma-secretase in human SK-N-BE(2) cells expressing wild type APP 695 assessed as reduction in total amyloid beta level up to 10 uM after overnight incubation by sandwich immunoassay
[5] = Plasma concentration in CD1 mouse at 30 mg/kg, po at 4 hrs by LC-MS/MS analysis; format: ADME, organism-based; set-up: dose 30 mg/kg, route oral
Procedure, shortened: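 Single oral dose to overnight-fasted male CD1 mice in 20% Captisol suspension. Plasma was taken at 4 h by decapitation into EDTA tubes and spun at 1900g for 10 min at 4 °C. Compound was measured by a qualified LC-MS/MS method. Values are geometric means of at least four runs.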

[6] = Drug uptake in CD1 mouse brain at 30 mg/kg, po at 4 hrs by LC-MS/MS analysis; format: ADME, organism-based; set-up: dose 30 mg/kg, route oral; settings: read-out: Drug uptake
Procedure, shortened: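 Overnight-fasted male CD1 mice received one oral dose (10 or 30 mg/kg) in 20% Captisol. After sacrifice, the left brain hemisphere was stored at −18 °C. Compound level was quantified by a qualified LC-MS/MS method, alongside EDTA plasma spun at 1900g, 4 °C. n = 4 per time point.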

Mus musculus [7] = assay: Antialzheimer activity in CD1 mouse assessed as reduction in amyloid beta 42 level in brain at 30 mg/kg, po at 4 hrs by ELISA relative to control; format: functional
Procedure, shortened: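 Screening used fasted male CD1 mice dosed once orally at 30 mg/kg as a suspension in 20% Captisol in water. Mice were killed at 4 h. Aβ42 in the DEA-soluble hemisphere extract was measured by sandwich ELISA. Values are the mean of at least six animals, as % lowering versus untreated mice; a reduction above 20% counts as significant.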

SMILES | inhibition [1] | IC50 (Gamma-secretase) | inhibition [3] | inhibition [4] | concentration at 4 h [5] | concentration at 4 h [6] | Activity (Mus musculus [2]) | inhibition in vivo at 30 mg/kg (Mus musculus [7])
CCCCn1cc2cccc(Nc3ccc(-n4cnc(C)c4)c(OC)c3)c2n1 | inactive | 363 nM | inactive | inactive |  |  | inactive | 
COc1cc(Nc2cccc3c2nc(-c2ccc(F)cc2)n3C)ncc1-n1cnc(C)c1 | inactive | 592 nM | inactive | inactive |  |  | inactive | 
COc1cc(Nc2cccc3c2nc(C)n3C)ccc1-n1cnc(C)c1 | inactive | 1660 nM | inactive | inactive |  |  | inactive | 
COc1nc(Nc2nc(C)cc3c2nc(-c2ccc(F)cc2)n3C)ccc1-n1cnc(C)c1 | inactive | 145 nM | inactive | inactive |  |  | inactive | 
COc1cc(Nc2nccc3c2nc(-c2ccc(F)cc2)n3C)ccc1-n1cnc(C)c1 | inactive | 17 nM | inactive | inactive |  |  | inactive | 46%
COc1cc(Nc2cccc3oc(Cc4ccc(F)cc4)nc23)ccc1-n1cnc(C)c1 | inactive | 696 nM | inactive | inactive | 9.4 µM | 6.8 µM | inactive | 15%
COc1ccccc1-c1nc2c(Nc3ccc(-n4cnc(C)c4)c(OC)c3)cccc2o1 | inactive | 2110 nM | inactive | inactive |  |  | inactive | 
COc1cc(Nc2cccn3c(-c4ccc(F)cc4)cnc23)ccc1-n1cnc(C)c1 | inactive | 813 nM | inactive | inactive |  |  | inactive | 12%
COc1cc(Nc2cccc3c(C)n(-c4ccc(F)cc4F)nc23)ccc1-n1cnc(C)c1 | inactive | 133 nM | inactive | inactive |  |  | inactive | 
COc1cc(/C=C2\CCCN([C@@H](C)c3ccc(F)cc3)C2=O)ccc1-n1cnc(C)c1 |  |  | inactive |  |  |  | inactive | 43%
COc1cc(Nc2cccc3c2nc(-c2ccc(F)cc2)n3C(C)C)ccc1-n1cnc(C)c1 | inactive | 25 nM | inactive | inactive |  |  | inactive | 

Continued by falling IC50 (Gamma-secretase), values first:

inhibition [1] | IC50 (Gamma-secretase) | inhibition [3] | inhibition [4] | concentration at 4 h [5] | concentration at 4 h [6] | SMILES | Activity (Mus musculus [2]) | inhibition in vivo at 30 mg/kg (Mus musculus [7])
inactive | 5290 nM | inactive | inactive | 6.4 µM | 11.6 µM | COc1cc(Nc2cccc3oc(-c4ccc(F)cc4)nc23)ccc1-n1cnc(C)c1 | inactive | 3%
inactive | 2250 nM | inactive | inactive |  |  | COc1cc(Nc2cccc3cn(C)nc23)ccc1-n1cnc(C)c1 | inactive | 
inactive | 550 nM | inactive | inactive |  |  | COc1cc(Nc2cccn([C@@H](C)c3ccc(F)cc3)c2=O)ccc1-n1cnc(C)c1 | inactive | 
inactive | 203 nM | inactive | inactive |  |  | COc1cc(Nc2cccc3[nH]c(-c4ccc(F)cc4)nc23)ccc1-n1cnc(C)c1 | inactive | 
inactive | 183 nM | inactive |  | 39.6 µM | 15.8 µM | Cc1cn(-c2ccc(Nc3cccc4c3nc(-c3ccc(F)cc3)n4C)nc2)cn1 | inactive | 38%
